Shown are actives, neighbours in structure and some others; about 2.3% of the full set was active somewhere.
TRPC6 activator – activates the mouse TRPC6 cation channel. B-score at 10 µM. AID 2550. HEK293-TRPC6 membrane potential dye fluorescence; stronger effect = higher value. Q61143. 310,000 tested, 0.13% active;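 active = B-score of the integrated fluorescence ratio above library mean plus 3 SD, and starting fluorescence ratio within library mean plus 5 SD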;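 note: higher score means more depolarization so channel activation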
TRPC6 inhibitor – blocks the mouse TRPC6 cation channel; Q61143; HEK293-TRPC6, membrane potential dye, ACh-evoked depolarization; stronger effect = lower value; B-score at 10 µM; 310,000 tested, 1.1% active;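 active = B-score under library mean minus 3 SD, initial fluorescence not abnormally high, positive integrated signal ratio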;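 note: B-score derived from integrated fluorescence ratio over the kinetic read; more negative B-score means stronger inhibition of depolarization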
TRPC4 potent – allosteric potentiators of mouse TRPC4 channel; HEK293 TRPC4beta/mu-opioid, DAMGO EC20, Fluo-4 Ca2+ flux; stronger effect = higher value; B-score at 10 µM; 310,000 tested, 0.42% active;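 active = B-score of calcium response area above 5 SD of library B-scores, with initial fluorescence ratio within 5 SD of library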;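 note: B-score of integrated fluorescence ratio over time as area under calcium response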
Target sequence (Q9QUQ5 whole entry, looked up): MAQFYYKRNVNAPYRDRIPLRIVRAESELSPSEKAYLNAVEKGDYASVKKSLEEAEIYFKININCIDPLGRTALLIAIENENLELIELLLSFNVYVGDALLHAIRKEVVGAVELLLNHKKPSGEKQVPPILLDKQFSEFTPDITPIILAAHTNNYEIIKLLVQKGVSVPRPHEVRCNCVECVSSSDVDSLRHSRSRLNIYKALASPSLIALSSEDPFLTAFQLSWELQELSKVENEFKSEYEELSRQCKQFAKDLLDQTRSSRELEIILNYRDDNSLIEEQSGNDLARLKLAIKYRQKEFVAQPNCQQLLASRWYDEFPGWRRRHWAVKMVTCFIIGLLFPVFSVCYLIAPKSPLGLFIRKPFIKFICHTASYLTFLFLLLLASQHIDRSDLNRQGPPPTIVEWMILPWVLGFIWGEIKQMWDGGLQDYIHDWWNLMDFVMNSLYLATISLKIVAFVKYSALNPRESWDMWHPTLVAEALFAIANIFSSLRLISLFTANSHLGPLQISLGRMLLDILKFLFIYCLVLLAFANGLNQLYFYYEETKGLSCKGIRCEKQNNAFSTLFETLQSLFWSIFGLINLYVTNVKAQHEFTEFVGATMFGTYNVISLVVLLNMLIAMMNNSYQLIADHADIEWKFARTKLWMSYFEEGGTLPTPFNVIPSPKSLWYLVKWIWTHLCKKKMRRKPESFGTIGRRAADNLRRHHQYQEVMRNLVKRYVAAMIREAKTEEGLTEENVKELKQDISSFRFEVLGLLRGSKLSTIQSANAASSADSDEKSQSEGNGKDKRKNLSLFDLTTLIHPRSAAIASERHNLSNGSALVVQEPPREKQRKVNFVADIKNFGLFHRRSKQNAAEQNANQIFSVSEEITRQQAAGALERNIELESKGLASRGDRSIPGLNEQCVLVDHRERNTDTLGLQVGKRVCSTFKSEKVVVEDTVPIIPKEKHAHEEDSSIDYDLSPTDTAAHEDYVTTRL
TRPC4 act – TRPC4 (mouse) channel activation. HEK293 TRPC4beta/mu-opioid, Fluo4 calcium fluorescence; stronger effect = higher value. B-score at 10 µM. 310,000 tested, 0.49% active. AID 2237;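 active = B-score above 5 SD of library B-scores, and initial fluorescence ratio not above library mean plus 5 SD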;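 note: positive B-score marks a calcium rise read as TRPC4 activation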
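Incubation: 45 min room-temperature Fluo4 loading, 110 s read / System: HEK293 cells stably co-expressing mouse TRPC4beta and mu-opioid receptor / Signal: Fluo4 fluorescence, kinetic / Control set: buffer (low) and maximal DAMGO (high) / Measure: integrated baseline-normalised fluorescence ratio, converted to per-well B score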
TRPC4 block – blocks the mouse TRPC4 cation channel; Q9QUQ5; HEK293 TRPC4beta/mu-opioid, DAMGO-evoked Fluo4 calcium flux; stronger effect = lower value; B-score at 10 µM; 300,000 tested, 0.39% active;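 active = B-score over 3 SD under the library average, no early fluorescence shift, positive overall ratio signal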
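Test system – stable TRPC4beta/mu-opioid receptor HEK293 cells · Probe or stimulus – DAMGO, a submaximal dose followed by a maximal one · Dosing – one concentration per compound · Signal – Fluo4 calcium fluorescence by kinetic imaging, 5 s 1 Hz baseline · Evaluation – per-well B score of integrated baseline-normalized Fluo4 ratio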
* marks the source's active call; other numbers are inactive results.

CCN1CCN(c2ccc(S(=O)(=O)N3CCCCC3)cc2NC(=O)CC(C)c2ccccc2)CC1 (centres undefined) was read as TRPC6 activator inactive, TRPC6 inhibitor inactive, TRPC4 potent inactive, TRPC4 act 118* and TRPC4 block inactive.
CCOC(=O)c1c(NC(=O)COC(=O)c2ccc(O)cc2)sc(C(=O)N(C)C)c1C was read as TRPC6 activator inactive, TRPC6 inhibitor inactive, TRPC4 potent inactive, TRPC4 act inactive and TRPC4 block inactive.
`Cc1ccsc1/C=C(\C#N)C(=O)Nc1c(C)n(C)n(-c2ccccc2)c1=O` gave TRPC6 activator inactive, TRPC6 inhibitor inactive, TRPC4 potent 11*, TRPC4 act inactive and TRPC4 block inactive.
Screening Cc1cc(C)cc(N(C(=O)Cc2cccs2)C(C(=O)NC2CCCCC2)c2ccccn2)c1 (centres undefined) returned TRPC6 activator inactive, TRPC6 inhibitor inactive, TRPC4 potent inactive, TRPC4 act inactive and TRPC4 block inactive.
For O=C(CCCl)Nc1cc(SCCO)cc([N+](=O)[O-])c1 the results were TRPC6 activator inactive, TRPC6 inhibitor inactive, TRPC4 potent inactive, TRPC4 act inactive and TRPC4 block inactive.
Cc1cc(C)nc(NC(N)=NC2CCCCC2)n1 was read as TRPC6 activator inactive, TRPC6 inhibitor inactive, TRPC4 potent inactive, TRPC4 act inactive and TRPC4 block -9*.
CSc1ccc(C(=O)C2CCCN(C(=O)CCc3c(C)nn(C)c3C)C2)cc1 (centres undefined) was read as TRPC6 activator inactive, TRPC6 inhibitor inactive, TRPC4 potent inactive, TRPC4 act inactive and TRPC4 block inactive.
For CCN(c1ccc(OC)cc1)S(=O)(=O)c1nnc(NC(=O)c2ccccc2Cl)s1 the results were TRPC6 activator inactive, TRPC6 inhibitor inactive, TRPC4 potent inactive, TRPC4 act inactive and TRPC4 block inactive.
CCCc1ccc(OCc2ccc(C(=O)N3CCSCC3)o2)cc1 was read as TRPC6 activator inactive, TRPC6 inhibitor inactive, TRPC4 potent 20*, TRPC4 act inactive and TRPC4 block inactive.
Cn1c(=O)c2c(nc(SCc3cccnc3)n2Cc2ccc(F)cc2)n(C)c1=O was read as TRPC6 activator inactive, TRPC6 inhibitor inactive, TRPC4 potent inactive, TRPC4 act inactive and TRPC4 block -5*.
`O=C(Nc1ccc(N2CCCC2)cc1)c1ccc(Cl)cc1Cl` gave TRPC6 activator inactive, TRPC6 inhibitor inactive, TRPC4 potent inactive, TRPC4 act inactive and TRPC4 block inactive.
`COc1ccc(C)cc1NC(=O)c1ccccc1N(C)S(=O)(=O)c1ccccc1` gave TRPC6 activator inactive, TRPC6 inhibitor inactive, TRPC4 potent inactive, TRPC4 act inactive and TRPC4 block inactive.
COc1ccc(/C=N/NC(=O)CN2CCS(=O)(=O)CC2)cc1 was read as TRPC6 activator inactive, TRPC6 inhibitor inactive, TRPC4 potent inactive, TRPC4 act inactive and TRPC4 block inactive.
`CC1CCCCN1C(=O)COC(=O)c1cc([N+](=O)[O-])ccc1N1CCOCC1` (centres undefined) gave TRPC6 activator inactive, TRPC6 inhibitor inactive, TRPC4 potent inactive, TRPC4 act inactive and TRPC4 block inactive.
Screening Cc1onc(-c2ccccc2)c1C(=O)NNC(=O)c1ccccc1O returned TRPC6 activator inactive, TRPC6 inhibitor inactive, TRPC4 potent inactive, TRPC4 act inactive and TRPC4 block inactive.
CCOc1ccc(OCC(=O)OCC(=O)N(CC(C)C)c2c(N)n(Cc3ccccc3)c(=O)[nH]c2=O)cc1 was read as TRPC6 activator inactive, TRPC6 inhibitor inactive, TRPC4 potent inactive, TRPC4 act inactive and TRPC4 block inactive.
Screening Cc1ccc2cccnc2c1N returned TRPC6 activator inactive, TRPC6 inhibitor inactive, TRPC4 potent inactive, TRPC4 act inactive and TRPC4 block inactive.
O=C(COC(=O)c1ccccc1[N+](=O)[O-])NCCCc1ccccc1 was read as TRPC6 activator inactive, TRPC6 inhibitor inactive, TRPC4 potent inactive, TRPC4 act inactive and TRPC4 block inactive.
For CNCCCOc1ccc(C)cc1Br the results were TRPC6 activator inactive, TRPC6 inhibitor inactive, TRPC4 potent 14*, TRPC4 act inactive and TRPC4 block inactive.
For COc1c(/C=N/Nc2nc(N3CCCCC3)nc(N3CCCCC3)n2)cccc1[N+](=O)[O-] the results were TRPC6 activator inactive, TRPC6 inhibitor inactive, TRPC4 potent inactive, TRPC4 act inactive and TRPC4 block inactive.
Screening COc1ccc(C(=O)COC(=O)CNS(=O)(=O)c2ccc(C)cc2)cc1 returned TRPC6 activator inactive, TRPC6 inhibitor inactive, TRPC4 potent inactive, TRPC4 act inactive and TRPC4 block inactive.
CCOc1ccc(S(=O)(=O)N2CCN(C(=S)NC3CC3)CC2)cc1 was read as TRPC6 activator inactive, TRPC6 inhibitor inactive, TRPC4 potent 18*, TRPC4 act inactive and TRPC4 block inactive.
CCCCCCn1nc(C(=O)N(CCOC)c2c(N)n(CCCC)c(=O)[nH]c2=O)c2ccccc2c1=O was read as TRPC6 activator inactive, TRPC6 inhibitor inactive, TRPC4 potent inactive, TRPC4 act inactive and TRPC4 block inactive.
For N=c1c2c(ncn1Cc1ccco1)Oc1ccc3ccccc3c1C2c1ccccc1 (centres undefined) the results were TRPC6 activator inactive, TRPC6 inhibitor inactive, TRPC4 potent inactive, TRPC4 act inactive and TRPC4 block inactive.
Cc1ccc(/C=N/NC(=O)C2COc3ccccc3O2)s1 (centres undefined) was read as TRPC6 activator inactive, TRPC6 inhibitor inactive, TRPC4 potent 76*, TRPC4 act inactive and TRPC4 block inactive.
Screening COc1ccccc1C(=O)NNC(=S)NC(=O)c1cccs1 returned TRPC6 activator inactive, TRPC6 inhibitor inactive, TRPC4 potent inactive, TRPC4 act 137* and TRPC4 block inactive.
Screening O=C(Nc1ccc([N+](=O)[O-])cn1)C1CCCCC1 returned TRPC6 activator inactive, TRPC6 inhibitor inactive, TRPC4 potent 22*, TRPC4 act inactive and TRPC4 block inactive.
`COC(=O)c1ccc(C(=S)NCC2(N(C)C)CCCCC2)cc1` gave TRPC6 activator inactive, TRPC6 inhibitor inactive, TRPC4 potent inactive, TRPC4 act 101* and TRPC4 block inactive.
`CC1CCCCN1CCCNC(=O)c1nn(C)c2c1CSc1ccccc1-2` (centres undefined) gave TRPC6 activator inactive, TRPC6 inhibitor inactive, TRPC4 potent inactive, TRPC4 act inactive and TRPC4 block -7*.
`S=C1NC(c2ccccc2)=NCN1c1ccc(Cl)cc1` gave TRPC6 activator inactive, TRPC6 inhibitor inactive, TRPC4 potent 10*, TRPC4 act inactive and TRPC4 block inactive.

Compound activity deposited in PubChem by Johns Hopkins Ion Channel Center.
